Test results from ChEMBL document CHEMBL1137321, “Identification of small molecule agonists of the orphan nuclear receptors liver receptor homolog-1 and steroidogenic factor-1” (J Med Chem, 2006).
Calls of active or inactive are those of the source. The calls are words filed in the database; no cut-off is given here.

Experiments:
[1] = molecular target: T1, Nuclear receptor subfamily 5 group A member 2 (Homo sapiens, UniProt O00482); experiment: Binding affinity to human LRH1 by FRET-based peptide recruitment assay
T1 sequence (O00482 whole entry): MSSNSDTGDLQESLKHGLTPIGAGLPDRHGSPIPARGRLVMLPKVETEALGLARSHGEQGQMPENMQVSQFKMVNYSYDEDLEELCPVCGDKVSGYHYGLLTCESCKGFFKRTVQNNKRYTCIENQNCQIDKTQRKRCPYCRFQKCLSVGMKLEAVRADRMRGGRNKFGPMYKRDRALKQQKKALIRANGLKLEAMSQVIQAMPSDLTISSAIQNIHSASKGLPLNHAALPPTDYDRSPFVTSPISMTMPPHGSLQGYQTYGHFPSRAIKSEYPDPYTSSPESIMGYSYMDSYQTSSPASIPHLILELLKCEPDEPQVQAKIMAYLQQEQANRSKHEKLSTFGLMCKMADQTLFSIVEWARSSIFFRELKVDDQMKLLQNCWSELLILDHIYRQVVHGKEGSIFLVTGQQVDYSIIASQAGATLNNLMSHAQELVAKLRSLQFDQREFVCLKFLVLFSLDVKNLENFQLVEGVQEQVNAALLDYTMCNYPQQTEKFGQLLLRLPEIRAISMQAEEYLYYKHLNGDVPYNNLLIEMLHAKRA
How it was run: (§1)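 The apo-receptor starts with 1 equiv of bound phospholipid. EC50 determined, n = 3. Relative efficacy is normalized to the reference agonist at ±5%.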

Steroidogenic factor 1 [2] = molecular target: T2, Steroidogenic factor 1 (Homo sapiens, UniProt Q13285); experiment: Binding affinity to human SF1 by FRET-based peptide recruitment assay
T2 sequence (Q13285 whole entry, the tested form may be a part): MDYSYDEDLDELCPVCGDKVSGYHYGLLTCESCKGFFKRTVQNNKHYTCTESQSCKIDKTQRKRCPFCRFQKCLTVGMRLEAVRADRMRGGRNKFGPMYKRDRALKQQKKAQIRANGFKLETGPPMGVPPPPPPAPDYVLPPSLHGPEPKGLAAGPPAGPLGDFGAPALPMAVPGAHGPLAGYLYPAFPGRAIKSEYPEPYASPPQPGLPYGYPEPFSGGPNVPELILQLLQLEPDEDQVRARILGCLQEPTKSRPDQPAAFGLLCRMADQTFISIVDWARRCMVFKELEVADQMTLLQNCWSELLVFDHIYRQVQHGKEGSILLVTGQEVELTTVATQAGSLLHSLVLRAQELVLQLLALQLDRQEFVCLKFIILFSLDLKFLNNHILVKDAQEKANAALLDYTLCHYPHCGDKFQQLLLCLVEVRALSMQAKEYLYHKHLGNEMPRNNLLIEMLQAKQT
How it was run: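 FRET assay measuring recruitment of a DAX-1 peptide (aa 1-23) to human SF-1. The apo-receptor starts with 1 equiv of bound phospholipid. Relative efficacy is normalized to the reference agonist at ±5%.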

Steroidogenic factor 1 [3] = molecular target: T2, Steroidogenic factor 1; experiment: Binding affinity to human SF1 relative to 3-Hexyl-1-phenylamino-2-phenyl-cis-bicyclo[3.3.0]oct-2-ene1 by FRET-based peptide recruitment assay
How it was run: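 FRET assay measuring recruitment of a DAX-1 peptide (aa 1-23) to human SF-1. The apo-receptor starts with 1 equiv of bound phospholipid. EC50 determined, n = 3. Relative efficacy is normalized to the reference agonist at ±5%.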

[4] = molecular target: T1, Nuclear receptor subfamily 5 group A member 2; experiment: Binding affinity to human LRH1 relative to 3-(E-Oct-4-en-4-yl)-1-phenylamino-2-phenyl-cis-bicyclo[3.3.0]oct-2-ene by FRET-based peptide recruitment assay; how it was run: as §1
[5] = molecular target: T1, Nuclear receptor subfamily 5 group A member 2; experiment: Agonist activity at human LRH1 assessed as induction of SHP mRNA expression in human primary hepatocytes at 10 uM; format: functional, cell-based; conditions: Hepatocyte
How it was run: (§2)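 Human liver cells (HepG2 cells or primary hepatocytes) treated with 10 µM compound; SHP mRNA expression quantified by quantitative PCR.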

[6] = molecular target: T1, Nuclear receptor subfamily 5 group A member 2; experiment: Agonist activity at human LRH1 expressed in CV1 cells assessed as SHP reporter gene transactivation by luciferase assay; format: functional, cell-based, CV-1
[7] = molecular target: T1, Nuclear receptor subfamily 5 group A member 2; experiment: Agonist activity at human LRH1 assessed as induction of SHP mRNA expression in HepG2 cells at 10 uM; format: functional, cell-based; how it was run: as §2

In the case of CCCCCCC1=C(c2ccccc2)[C@]2(Nc3ccc(C(C)(C)C)cc3)CCC[C@@H]2C1 (relative stereo), the EC50 [1] is reported as greater than 10000 nM and the EC50 (Steroidogenic factor 1 [2]) is reported as greater than 10000 nM.

Molecule c1ccc(N[C@@]23CCC[C@@H]2CC(c2ccccc2)=C3c2ccccc2)cc1 (relative stereo) has an Efficacy (Steroidogenic factor 1 [3]) of 55%, an EC50 [1] of 150 nM and an Efficacy [4] of 35%. For the same molecule, the EC50 (Steroidogenic factor 1 [2]) was 120 nM.

For CCC/C=C(\CCC)C1=C(C2CCCCC2)[C@]2(Nc3ccccc3)CCC[C@@H]2C1 (relative stereo), the Efficacy (Steroidogenic factor 1 [3]) was 90%, the EC50 [1] was 12 nM and the Efficacy [4] was 50%. The EC50 (Steroidogenic factor 1 [2]) was 10 nM.

Work on CCCCCCC1=C(c2ccccc2)[C@]2(Nc3ccc(I)cc3)CCC[C@@H]2C1 (relative stereo) yielded an EC50 [1] greater than 10000 nM and an EC50 (Steroidogenic factor 1 [2]) greater than 10000 nM.

With CCCCCCC1=C(c2ccccc2)[C@]2(Nc3ccccc3)CCC[C@@H]2C1 (relative stereo) the EC50 [1] was 34 nM and the Efficacy [4] was 45%.

With CCC/C=C(\CCC)C1=C(c2ccccc2)[C@]2(Nc3ccccc3)CCC[C@@H]2C1 (relative stereo) the Efficacy (Steroidogenic factor 1 [3]) was 50%, the Activity [5] was “Active” and the EC50 [1] was 430 nM. The EC50 [6] was 1000 nM and the Activity [7] was “Active”.

For CC/C=C(\CC)C1=C(c2ccccc2)[C@]2(Nc3ccccc3)CCC[C@@H]2C1 (relative stereo), the Efficacy (Steroidogenic factor 1 [3]) was 80%, the EC50 [1] was 1400 nM and the Efficacy [4] was 50%. The EC50 (Steroidogenic factor 1 [2]) was 800 nM.

CCCCC(C)C1=C(c2ccccc2)[C@]2(Nc3ccccc3)CCC[C@@H]2C1 (relative stereo) was tested, and the Efficacy (Steroidogenic factor 1 [3]) was 90%, the EC50 [1] was 70 nM and the Efficacy [4] was 45%. The EC50 (Steroidogenic factor 1 [2]) was 130 nM.

CCC/C=C(\CCC)C1=C(c2ccc(Br)cc2)[C@]2(Nc3ccccc3)CCC[C@@H]2C1 (relative stereo) showed an Efficacy (Steroidogenic factor 1 [3]) of 35%, an EC50 [1] of 160 nM and an Efficacy [4] of 70%. For the same molecule, the EC50 (Steroidogenic factor 1 [2]) was 170 nM.

CCC/C=C(\CCC)C1=C(c2ccc3ccccc3c2)[C@]2(Nc3ccccc3)CCC[C@@H]2C1 (relative stereo) gave an Efficacy (Steroidogenic factor 1 [3]) of 30%, an EC50 [1] of 60 nM and an Efficacy [4] of 55%. The EC50 (Steroidogenic factor 1 [2]) was 130 nM.

With CCCCCCCCC(C)C1=C(c2ccccc2)[C@]2(Nc3ccccc3)CCC[C@@H]2C1 (relative stereo) the Efficacy (Steroidogenic factor 1 [3]) was 95%, the EC50 [1] was 320 nM and the Efficacy [4] was 25%. For the same molecule, the EC50 (Steroidogenic factor 1 [2]) was 130 nM.

CCCCCCC1=C(c2ccccc2)[C@]2(Nc3ccc(OC(F)(F)F)cc3)CCC[C@@H]2C1 (relative stereo) gave an EC50 [1] greater than 10000 nM and an EC50 (Steroidogenic factor 1 [2]) greater than 10000 nM.

CC1=C(c2ccccc2)[C@]2(Nc3ccccc3)CCC[C@@H]2C1 (relative stereo) showed an EC50 [1] of 2100 nM, an Efficacy [4] of 20% and an EC50 (Steroidogenic factor 1 [2]) greater than 10000 nM.

Molecule CCC/C=C(\CCC)C1=C(c2cccc(OC)c2)[C@]2(Nc3ccccc3)CCC[C@@H]2C1 (relative stereo) has an Efficacy (Steroidogenic factor 1 [3]) of 45%, an EC50 [1] of 100 nM and an Efficacy [4] of 115%. For the same molecule, the EC50 (Steroidogenic factor 1 [2]) was 140 nM.

For CCCCCCCCCCCCC1=C(c2ccccc2)[C@]2(Nc3ccccc3)CCC[C@@H]2C1 (relative stereo), the EC50 [1] was greater than 10000 nM and the EC50 (Steroidogenic factor 1 [2]) was greater than 10000 nM.

CCCCCCC1=C(c2ccccc2)[C@]2(Nc3cccc4ccccc34)CCC[C@@H]2C1 (relative stereo) was tested, and the EC50 [1] was 1200 nM, the Efficacy [4] was 45% and the EC50 (Steroidogenic factor 1 [2]) was greater than 10000 nM.

Molecule CCCCCCC1=C(c2ccccc2)[C@]2(Nc3cccc(F)c3)CCC[C@@H]2C1 (relative stereo) has an Efficacy (Steroidogenic factor 1 [3]) of 70%, an EC50 [1] of 330 nM and an Efficacy [4] of 45%. It also gave an EC50 (Steroidogenic factor 1 [2]) of 560 nM.

In the case of CCCCCCC1=C(c2ccccc2)[C@]2(Nc3ccc(Cl)cc3)CCC[C@@H]2C1 (relative stereo), the Efficacy (Steroidogenic factor 1 [3]) is reported as 25%, the EC50 [1] is reported as 1000 nM and the Efficacy [4] is reported as 15%. For the same molecule, the EC50 (Steroidogenic factor 1 [2]) was 700 nM.

CCCCC/C=C(\CCCCC)C1=C(c2ccccc2)[C@]2(Nc3ccccc3)CCC[C@@H]2C1 (relative stereo) showed an Efficacy (Steroidogenic factor 1 [3]) of 30%, an EC50 [1] greater than 10000 nM and an EC50 (Steroidogenic factor 1 [2]) of 14 nM.

CCC/C=C(\CCC)C1=C(CCCC)[C@]2(Nc3ccccc3)CCC[C@@H]2C1 (relative stereo) was tested, and the Efficacy (Steroidogenic factor 1 [3]) was 95%, the EC50 [1] was 22 nM and the Efficacy [4] was 50%. For the same molecule, the EC50 (Steroidogenic factor 1 [2]) was 30 nM.

CCCCCCC1=C(c2ccccc2)[C@]2(Nc3cccc(C)c3C)CCC[C@@H]2C1 (relative stereo) gave an Efficacy (Steroidogenic factor 1 [3]) of 20%, an EC50 [1] of 30 nM and an Efficacy [4] of 30%. For the same molecule, the EC50 (Steroidogenic factor 1 [2]) was 11 nM.

Molecule c1ccc(N[C@@]23CCC[C@@H]2CC(C2CCCCC2)=C3c2ccccc2)cc1 (relative stereo) has an Efficacy (Steroidogenic factor 1 [3]) of 65%, an EC50 [1] of 230 nM and an Efficacy [4] of 25%. The EC50 (Steroidogenic factor 1 [2]) was 180 nM.

With CCC/C=C(\CCC)C1=C(C)[C@]2(Nc3ccccc3)CCC[C@@H]2C1 the EC50 [1] was 90 nM, the Efficacy [4] was 15% and the EC50 (Steroidogenic factor 1 [2]) was greater than 10000 nM.
